Read-outs that look alike come from different tables or passages of the source.
Key:
GUSB [1] = biological target: T1, GUSB (Mus musculus, UniProt P12265); assay type: biochemical, C57BL/6NJ mice; conditions: 10 μM added in vitro, 2 h, 37°C, physiologic pH
T1 sequence (P12265 23-648): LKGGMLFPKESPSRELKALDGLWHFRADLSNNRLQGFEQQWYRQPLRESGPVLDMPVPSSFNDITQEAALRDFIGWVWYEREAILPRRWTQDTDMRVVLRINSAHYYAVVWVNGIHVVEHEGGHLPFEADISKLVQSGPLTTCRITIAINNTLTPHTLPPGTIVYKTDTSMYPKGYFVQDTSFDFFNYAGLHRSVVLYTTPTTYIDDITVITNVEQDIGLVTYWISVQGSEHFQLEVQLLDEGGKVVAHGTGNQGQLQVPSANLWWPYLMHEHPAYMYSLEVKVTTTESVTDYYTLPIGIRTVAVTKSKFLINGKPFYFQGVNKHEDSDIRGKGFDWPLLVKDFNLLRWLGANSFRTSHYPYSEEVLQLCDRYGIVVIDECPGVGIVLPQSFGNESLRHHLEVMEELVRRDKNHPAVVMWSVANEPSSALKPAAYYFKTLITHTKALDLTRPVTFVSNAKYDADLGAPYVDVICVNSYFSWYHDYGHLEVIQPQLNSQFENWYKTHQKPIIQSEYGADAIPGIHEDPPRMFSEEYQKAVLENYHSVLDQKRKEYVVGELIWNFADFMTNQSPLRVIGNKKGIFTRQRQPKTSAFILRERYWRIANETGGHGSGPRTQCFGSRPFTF

[2] = assay type: in vivo, mice (C57BL/6J, C3H/HeJ); conditions: mouse, po, 500 mg/kg
How it was run: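 Oral gavage of 500 mg/kg in DMSO to C57BL/6J and C3H/HeJ mice (n=3–4/group), with sampling at 30 min under isoflurane. Marrow pellets were suspended in 50 mM sodium acetate pH 5 for 2 h on ice and centrifuged. Serum was acidified to pH 5 with HCl before HLB extraction and LC/MS. Marrow concentrations were corrected to pellet volume, assuming density 1.06 g/ml. Mean ± SEM.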

GUSB [3] = biological target: T1, GUSB; assay type: biochemical, C57BL/6J mice; conditions: 0.5 μM curcumin-glucuronide added ex vivo, sodium acetate buffer 50 mM pH 5, 2 h
[4] = assay type: in vivo, mice (C57BL/6J, C3H/HeJ, mps/mps); conditions: for concentration at 20 min: mouse, ip, 100 mg/kg
How it was run: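 Test compound dosed IP at 100 mg/kg in DMSO to 15-week female BL/6J, female HeJ and male mps/mps mice (n=3–5/group). Blood and marrow were taken under isoflurane at 20 min. Marrow pellets were resuspended in 50 mM sodium acetate pH 5 and held 2 h on ice, then supernatants were kept. Serum was acidified to pH 5, and aglycone and glucuronide were measured by HLB solid-phase extraction and LC/MS. Mean ± SEM.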

rh-HPSE = biological target: T2, rh-HPSE (Homo sapiens, UniProt Q9Y251); test: Deconjugation of curcumin-glucuronide by recombinant enzyme; assay type: biochemical; conditions: 5 μg/mL (100 nM) enzyme, 459 nM substrate, 24 h, 37°C, pH 5
T2 sequence (Q9Y251 158-543 limits assumed): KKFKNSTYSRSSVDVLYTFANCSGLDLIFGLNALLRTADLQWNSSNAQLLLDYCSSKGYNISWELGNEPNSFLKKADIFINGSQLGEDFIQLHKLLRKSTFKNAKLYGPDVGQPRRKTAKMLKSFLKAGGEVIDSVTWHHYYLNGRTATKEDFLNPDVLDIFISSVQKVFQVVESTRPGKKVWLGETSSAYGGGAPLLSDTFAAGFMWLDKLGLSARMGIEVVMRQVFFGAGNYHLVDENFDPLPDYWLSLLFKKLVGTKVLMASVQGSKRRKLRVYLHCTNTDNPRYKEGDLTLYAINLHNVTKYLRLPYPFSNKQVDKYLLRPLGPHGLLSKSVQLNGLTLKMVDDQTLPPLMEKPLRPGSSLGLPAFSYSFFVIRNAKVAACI
T2 sequence (Q9Y251 36-109 limits assumed): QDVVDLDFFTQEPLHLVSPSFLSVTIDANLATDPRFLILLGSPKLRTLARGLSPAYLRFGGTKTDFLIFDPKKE
How it was run: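 Recombinant human enzyme was incubated with synthesized glucuronide substrate in an enzyme-optimized pH 5 buffer for 24 h at 37°C. Activity was taken from quantitation of the remaining glucuronide substrate and the released aglycone product. n=3–6 per group.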

[5] = tested on: RANKL-stimulated osteoclast formation in RAW 264.7 cells; test: RANKL-stimulated osteoclastogenesis assay; assay type: cell-based, murine; conditions: even at 10-fold higher doses than the curcumin IC50
How it was run: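 RAW 264.7 cells were seeded at 5×10^3/well in DMEM with 10% FBS and 1% pen/strep and left to adhere overnight at 37°C, 5% CO2. They were pretreated 4 h with the test compound, then stimulated with recombinant mouse RANKL (50 ng/mL final) for 72 h at 37°C. TRAP-positive multinucleated osteoclasts were counted. n=4/group, mean ± SEM.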

Deconjugation in conditioned media from bone marrow cells (GUSB [1]): forming detectable aglycone curcumin | concentration at 30 min ([2]; C57BL/6J, bone marrow suspension): 0.36 µM | concentration at 30 min ([2]; C57BL/6J, serum): 82.7 µM | concentration at 30 min ([2]; male, C3H/HeJ, bone marrow suspension): 1.19 µM | concentration at 30 min ([2]; male, C3H/HeJ, serum): 80 µM | Deconjugation by soluble GUSB activity in cell-free marrow fractions (GUSB [3]): sufficient to deconjugate | concentration at 20 min ([4]; female, C3H/HeJ, bone marrow suspension): 2.7 µM | concentration at 20 min ([4]; female, C3H/HeJ, serum): 92.1 µM | concentration at 20 min ([4]; female, C57BL/6J, bone marrow suspension): 1.3 µM | concentration at 20 min ([4]; female, C57BL/6J, serum): 92.7 µM | concentration at 20 min ([4]; male, mps/mps, serum): 151 µM | Increase of bone marrow curcumin-glucuronide concentrations vs BL/6J ([4]; mps/mps mice, IP curcumin): 4 fold
Structure (SMILES): COc1cc(/C=C/C(=O)CC(=O)/C=C/c2ccc(O[C@@H]3O[C@H](C(=O)O)[C@@H](O)[C@H](O)[C@H]3O)c(OC)c2)ccc1O [curcumin-glucuronide]
Ability of HPSE to deconjugate curcumin glucuronide (rh-HPSE): only GUSB and KL were able to deconjugate | Effect on RANKL-stimulated osteoclast formation [5]: without effect
